# Hits are enriched below; roughly 3.7% of the tested compounds scored in any of these assays.
# HCV NS3 hel inh: HCV NS3 helicase inhibition; NS3 helicase DNA unwinding, Cy5 molecular beacon fluorescence; inhibition, % at 10.9 µM; actives 0.56% (n = 290,000); AID 1800;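 active = inhibition above the mean of all tested compounds plus 3 SD, set per campaign, cut at about 35% in these data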
#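 Control set: DMSO versus 110 µM thioflavine S; Material: NS3 helicase fragment of HCV; Measured by: Cy5 fluorescence at 0 and 60 min, beacon hairpin quenching; Read-out basis: percent inhibition from t60/t0 fluorescence ratio; Times: reaction time 60 min, 25 °C; Repeats: single replicate; Compound dosing: single dose, 10.9 µM nominal final, DMSO 0.8% final.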
# TAAR1 ag: human TAAR1 agonism | CHO RD-HGA16 TAAR1, Fluo-8 calcium fluorescence; vehicle wells 0%, saturating PEA agonist 100% | activation, % at 3 µM | actives 0.99% (n = 360,000) | AID 624467;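 active = activation above the mean activation of all test compounds in the run plus 3 SD, cut at about 38% in these data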
# Target sequence (Q96RJ0 whole entry, looked up): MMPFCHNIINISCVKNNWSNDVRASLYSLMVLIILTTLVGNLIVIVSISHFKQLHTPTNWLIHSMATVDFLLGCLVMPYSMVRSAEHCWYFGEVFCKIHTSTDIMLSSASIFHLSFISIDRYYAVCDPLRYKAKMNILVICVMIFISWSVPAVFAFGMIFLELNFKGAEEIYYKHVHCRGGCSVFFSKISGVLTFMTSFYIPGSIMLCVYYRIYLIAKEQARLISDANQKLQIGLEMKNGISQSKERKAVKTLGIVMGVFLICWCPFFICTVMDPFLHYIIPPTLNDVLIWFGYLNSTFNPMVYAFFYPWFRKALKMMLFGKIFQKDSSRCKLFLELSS
#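 Test system: RD-HGA16 (CHO) cells co-expressing Gα16 and hTAAR1 / Benchmarks: DMSO vehicle as 0%, PEA at EC100 as 100% / Repeats: no replicates (n 1) / Measure: % activation from peak over basal fluorescence ratio, DMSO-to-PEA scaled / Timing: 17-24 h plating, Fluo-8 75 min 37 °C, 30 min RT / Technique: kinetic Fluo-8 calcium fluorescence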
# core dimer inh: blocks dimerization of HCV core protein. inhibition, % at 5 µM. actives 0.33% (n = 300,000). TR-FRET GST/Flag-core106 dimerization, 1536-well;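 active = inhibition above the mean of all tested compounds plus 3 SD, set per screening campaign, cut at about 45% in these data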
#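 Assay system: Tagged HCV core106 pair (GST and Flag) | Buffer or medium: KF-containing HEPES buffer, pH 7.45, DTT, CHAPS, BSA | Also added: Eu donor and XL665 acceptor anti-tag antibodies | Dosing: One concentration, 5 µM, in 0.5% DMSO | Timing: 4 h at 22.5 °C | Technique: TR-FRET 671 and 617 nm emission | Repeats: Singlicate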
# rCAG binder: molecules binding r(CAG) RNA repeats. actives 1.3% (n = 370,000). inhibition, % at 3 µM. r(CAG) RNA repeat, TO-PRO-1 dye displacement fluorescence;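 active = inhibition above the plate cutoff, the mean of all test compounds on that plate plus 3 SD, cut at about 35% in these data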;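 also: higher means more dye released from RNA so lower well fluorescence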
# TAAR1 antagonist: human TAAR1 antagonism; CHO RD-HGA16 TAAR1, Fluo-8 calcium fluorescence, antagonist; inhibition, % at 3 µM; actives 1.5% (n = 360,000); AID 624466;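 active = inhibition above a per-plate cutoff, the mean inhibition of test compounds on that plate plus 3 SD, cut at about 49% in these data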
#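 Test system: RD-HGA16 CHO cells with stable hTAAR1 and Gα16 / Probe or stimulus: EC80 β-phenethylamine stimulus / Times: seeding 17-24 h prior, 75-min 37 °C, 30-min RT dye loading / Detection: Fluo-8 calcium-sensitive fluorescence / Read-out basis: % inhibition scaled between DMSO and EC80 PEA controls / Repeats: singlicate, one well per test compound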
# TAAR1 nonsel count: nonselective antagonism, TAAR1 counter-screen | shares compounds with TAAR1 antagonist | counterscreen cell line, calcium fluorescence, antagonist mode | inhibition, % at 3 µM | actives 77% (n = 2,400); in the data active = inhibition above about 22%;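 also: CHO-Ga16 host cells stimulated with ATP at an EC80 level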
# TAAR1 antag conf: confirmation of human TAAR1 antagonists; shares compounds with TAAR1 antagonist; TAAR1-expressing cells, fluorescence antagonist read-out; inhibition, % at 3 µM; actives 40% (n = 2,400); AID 651785; in the data active = inhibition above about 49%;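 also: CHO-Ga16 host cells challenged with agonist PEA near its EC80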
# Ga16 ag counter: nonselective Ga16 agonist in TAAR1 antagonist counter-screen. actives 18% (n = 2,400). shares compounds with TAAR1 antagonist. Ga16-expressing cells, calcium fluorescence, agonist counterscreen. activation, % at 3 µM; in the data active = activation above about 12%
# TAAR1 ag count: counter-screen for human TAAR1 antagonists: TAAR1 agonists; activation, % at 3 µM; shares compounds with TAAR1 antagonist; actives 2% (n = 2,400); hTAAR1 cell line, fluorescence activation, agonist mode; in the data active = activation above about 37%;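 also: CHO cells stably expressing TAAR1 with calcium dye readout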
# Hits are given with their value; – = inactive; · = no result shown.
SMILES,HCV NS3 hel inh,TAAR1 ag,core dimer inh,rCAG binder,TAAR1 antagonist,TAAR1 nonsel count,TAAR1 antag conf,Ga16 ag counter,TAAR1 ag count
Cc1ccc(C2c3[nH]c4ccccc4c3C[C@H]3C(=O)N(c4ccccc4C(=O)NCCCN4CCOCC4)C(=O)N23)cc1 (some centres not stated),–,–,–,–,53,26,–,–,–
CCOC(=O)N1CCN(C(=O)C[C@H]2C[C@@]3(C(=O)OC)C(=C[C@H](C(C)C)O[C@@H]3C3CC3)N(Cc3ccco3)C2=O)CC1,·,·,·,–,·,·,·,·,·
CN(C)C(CNC(=O)c1ccc(NC(=O)c2cccs2)cc1)c1ccccc1 (configuration not stated),–,–,–,–,–,·,·,·,·
CCN(CC)S(=O)(=O)c1cc(NC(=O)c2ccc3c(c2)NC(=O)C(C)S3)ccc1C (configuration not stated),·,–,·,–,73,41,52,13,–
COc1ccc(N2CCN(C(=O)Cn3cncn3)CC2)cc1,–,–,–,–,–,·,·,·,·
C/C(=N\NC(=O)c1cc(C)nc2ccccc12)c1ccco1,–,–,–,–,–,·,·,·,·
O=C(CCC(=O)c1cccs1)NCCc1ccc(F)cc1,·,–,–,–,66,–,80,–,54
OC[C@@H]1CN(Cc2ccc(F)cc2)C[C@H](n2cnc3c(Nc4ccccc4)ncnc32)O1,·,–,·,–,–,·,·,·,·
COc1ccc(CNC(=O)C(c2ccco2)N(Cc2cccs2)C(=O)Cc2cccs2)cc1 (configuration not stated),–,–,–,–,75.0,34.6,62.7,–,–
O=C(COc1ccc(/C=N/NC(=O)c2ccccc2O)cc1)Nc1ccc([N+](=O)[O-])cc1,–,–,50.1,–,62.5,28.9,–,–,–
O=C(N/N=C/c1ccccn1)c1cc(-c2cccc3ccccc23)n[nH]1,–,–,–,–,–,·,·,·,·
CC1(C)c2[nH]c3ccccc3c2C[C@@H]2C(=O)N(Cc3ccc(F)cc3)C(=O)N21,·,–,–,–,67,34,50,–,–
CN(Cc1cnn(-c2ccccc2)c1)C(=O)c1cccc(S(=O)(=O)N(C)c2ccccc2)c1,·,–,·,–,63,35,–,–,–
O=C(OCC(=O)N(CCc1ccccc1)Cc1ccccc1)c1ccccc1NCCO,–,–,–,–,61.8,29.2,–,–,–
Cn1c(N)c(C(=O)COC(=O)c2ccc(F)cc2Cl)c(=O)n(C)c1=O,·,–,·,–,–,·,·,·,·
Nn1c(SCC(=O)Nc2ccc(OCc3ccccc3)cc2)nnc1-c1cc(-c2ccc(Cl)cc2)n[nH]1,·,·,·,–,·,·,·,·,·
C=CCN=C1NC(c2ccc(F)cc2)C(C(=O)OC)=C(C)N1Cc1ccccc1C(F)(F)F (configuration not stated),·,–,·,–,–,·,·,·,·
O=S1(=O)c2ccc(Br)cc2OC[C@H](Cc2ccccc2)N1Cc1cn(Cc2ccc(F)cc2)nn1,·,·,·,–,·,·,·,·,·
COc1cc(C(C)=O)ccc1OCC(=O)Nc1ccccc1N1CCCCC1,·,–,–,–,55,–,–,–,–
COC(=O)C1=C(C)N(Cc2ccc(Cl)cc2)C(=S)NC1c1cccc(OC)c1 (configuration not stated),·,–,·,–,51,–,–,–,–
Cc1cccc(OC(C)C(=O)OCC(=O)Nc2sccc2C(N)=O)c1 (configuration not stated),·,–,·,–,–,·,·,·,·
O=C(COC(=O)Cc1c(Cl)cccc1Cl)Nc1ccccc1-c1ccccc1,–,–,–,–,62.3,22.3,52.1,–,–
O=C(Cc1c[nH]c2ccccc12)Nc1ccc(Nc2cccnc2)c(-c2ccc(F)c(F)c2)c1,·,–,·,–,87,42,65,14,–
CCOC(=O)c1c(C)[nH]c(C(=O)COC(=O)C2(C)CC2(Cl)Cl)c1C (configuration not stated),–,–,–,–,70.7,45.2,73.7,–,–
COC(=O)c1cc2c(c3c4cc(C)ccc4n(S(=O)(=O)c4ccc(C)cc4)c13)C(=O)N(C)C2,·,–,·,–,–,·,·,·,·
SMILES,HCV NS3 hel inh,TAAR1 ag,core dimer inh,rCAG binder,TAAR1 antagonist,TAAR1 nonsel count,TAAR1 antag conf,Ga16 ag counter,TAAR1 ag count
COC(=O)C1=C(C)N(Cc2cccc(C(F)(F)F)c2)C(=NCc2ccc(OC)cc2)NC1c1ccccc1C(F)(F)F (configuration not stated),·,–,·,–,–,·,·,·,·
CC1(C)CCC(=O)N2CC[C@H]3C[C@H](OC(=O)Nc4ccc5c(c4)OCO5)C[C@@H]1[C@H]32,–,–,–,–,–,·,·,·,·
COc1ccc(/C=N/Nc2nc(-c3ccc(C)cc3)c(NC(C)=O)s2)cc1,–,–,–,–,51,–,–,–,–
CC(=O)c1c(C)[nH]c(C(=O)OCC(=O)Nc2ccc(Cl)c(S(=O)(=O)N(C)C)c2)c1C,–,–,–,–,67.8,27.7,–,12.1,–
CC(C)(C)OC(=O)C[C@@H]1C/C=C\C[C@@H](CC(=O)N[C@@H](CO)Cc2ccccc2)C(=O)NC[C@@H](c2ccccc2)OC1=O,·,–,·,–,67,28,–,–,–
CCOC(=O)C1=CN(Cc2cccc(-c3ccc4c(c3)OCO4)c2)S(=O)(=O)N(C)C1C (configuration not stated),·,–,·,–,–,·,·,·,·
Clc1ccc2nc(C3CCN(Cc4ccccc4)CC3)[nH]c2c1,–,–,–,–,–,·,·,·,·
CCCCCCCCN1C(=O)[C@@H](CC(=O)N2CCOCC2)C[C@@]2(C(=O)OC)C1=C[C@H](COCc1ccccc1)O[C@@H]2C,·,·,·,–,·,·,·,·,·
COc1cc(O)c(CC=C(C)C)c(O)c1C(=O)CCc1ccc(O)cc1,·,–,–,–,89,44,61,16,–
CCCCCn1nnnc1C1(C)CCCC(=O)N1Cc1ccco1 (configuration not stated),·,·,·,–,·,·,·,·,·
c1ccc(-c2nc3ccccc3nc2-c2ccc(CN3CCC(c4nc5ccccc5[nH]4)CC3)cc2)cc1,·,–,·,–,53,34,–,16,–
COc1ccc(Cl)c(-c2cc(C(=O)NCc3ccc(C(F)(F)F)cc3)[nH]n2)c1,·,–,·,–,62.8,31.9,–,18.7,–
COC(=O)[C@]12C[C@H](CC(=O)NCCCCc3ccccc3)C(=O)N(Cc3cccc4ccccc34)C1=C[C@H](C(C)(C)C)O[C@@H]2C,·,·,·,–,·,·,·,·,·
NS(=O)(=O)c1ccc(CNC(=O)c2cc(-c3cccnc3)nc3ccccc23)cc1,–,–,–,–,–,·,·,·,·
CC(C)Nc1nnc(SCC(=O)Nc2ccc3c(c2)C(=O)c2ccccc2C3=O)s1,–,–,–,–,68.4,46.6,58.8,15.4,–
C=CCN(CC#Cc1ccccc1)CC=C,·,·,·,–,·,·,·,·,·
O=C(NCC1CCCO1)c1nn2c(C(F)(F)F)cc(-c3ccco3)nc2c1Cl (configuration not stated),–,–,–,–,–,·,·,·,·
CS(=O)(=O)c1ccc(OC[C@@H](O)CN2CCC(C(O)(c3ccccc3)c3ccccc3)CC2)cc1,·,·,·,–,·,·,·,·,·
CCOC(=O)C1=CN(Cc2cccc(-c3ccc(Cl)nc3)c2)S(=O)(=O)N(C)C1C (configuration not stated),·,–,·,–,63,–,–,–,–
COC(=O)C[C@@H]1CC[C@H]2[C@@H](COc3ccc(NC(=O)c4cc(C)on4)cc3C(=O)N2C)O1,·,·,·,–,·,·,·,·,·
